Results from ChEMBL document CHEMBL5230168, “Design, synthesis, and biological evaluation of new arjunolic acid derivatives as anticancer agents” (RSC Med Chem, 2023).
Calls of active or inactive are those of the source. The rule behind the calls is not given here.

Columns and labels:
[1] = tested on: HT-29; assay: Cytotoxicity against human HT-29 cells assessed as inhibition of cell growth incubated for 72 hrs by MTT assay; format: functional, cell-based; settings: HT-29, 72 h
How it was run: (§1)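 Cells seeded per well (HT-29 4500, PANC-1 4000, SK-MEL-28 3200, A375 1200, A549 2500, H2170 and BJ 10 000) and left 24 h. They were then exposed to increasing concentrations for 72 h and incubated 1 h with MTT 0.5 mg mL−1. Formazan was dissolved in DMSO and absorbance read at 550 nm. IC50 from three independent experiments. Final DMSO ≤0.5%.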

[2] = tested on: PANC-1; assay: Induction of apoptosis in human PANC-1 cells assessed as late apoptotic cells at 0.94 uM incubated for 24 hrs by Annexin V-FITC/PI staining based flow cytometric analysis (reference value: 1.1%); format: functional
How it was run: (§2)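 PANC-1 seeded at 2 × 10^5 cells/well, grown 24 h, then treated 24 h. PI added just before flow cytometry. Quadrant percentages given as mean ± SD of three experiments. Untreated control.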

[3] = Toxicity in Balb/c mouse assessed as piloerection at 50 to 100 mg/kg, ip measured upto 24 hrs by Irwin test; format: organism-based; settings: in vivo, dose 50-100 mg/kg
How it was run: (§3)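 Irwin primary observation in female Balb/c mice aged 7–8 weeks, 3 per group. Single i.p. doses of 0.01, 0.1, 1, 5, 10, 50 and 100 mg kg−1 in 0.2% HPMC in saline; vehicle controls observed in parallel, non-blind. Standardized grid including rectal temperature and pupil diameter scored at 15, 30, 60, 120 and 180 min and 24 h, with continuous watch over 0–15 min.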

[4] = Toxicity in Balb/c mouse assessed as ptosis at 50 to 100 mg/kg, ip measured upto 24 hrs by Irwin test; format: organism-based; settings: in vivo, dose 50-100 mg/kg; how it was run: as §3
[5] = tested on: PANC-1; assay: Induction of apoptosis in human PANC-1 cells assessed as necrotic cells at 0.94 uM incubated for 24 hrs by Annexin V-FITC/PI staining based flow cytometric analysis (reference value: 3.9%); format: functional; how it was run: as §2
[6] = tested on: PANC-1; assay: Induction of apoptosis in human PANC-1 cells assessed as late apoptotic cells at […] incubated for 24 hrs by Annexin V-FITC/PI staining based flow cytometric analysis (reference value: 1.1%); format: functional; how it was run: as §2
[7] = Toxicity in Balb/c mouse assessed as loss of traction indication of muscle weakness at 50 to 100 mg/kg, ip measured upto 24 hrs by Irwin test; format: organism-based; settings: in vivo, dose 50-100 mg/kg; how it was run: as §3
[8] = tested on: PANC-1; assay: Induction of apoptosis in human PANC-1 cells assessed as early apoptotic cells at […] incubated for 24 hrs by Annexin V-FITC/PI staining based flow cytometric analysis (reference value: 5.2%); format: functional; how it was run: as §2
[9] = Toxicity in Balb/c mouse assessed as abnormal gait with rolling at 50 to 100 mg/kg, ip measured upto 24 hrs by Irwin test; format: organism-based; settings: in vivo, dose 50-100 mg/kg; how it was run: as §3
[10] = tested on: PANC-1; assay: Synergistic cytotoxicity against human PANC-1 cells assessed as combination index at 0.47 uM incubated for 72 hrs in the presence of 23.5 uM gemcitabine by MTT assay; format: functional
[11] = tested on: PANC-1; assay: Induction of apoptosis in human PANC-1 cells assessed as viable cells at 1.88 uM incubated for 24 hrs by Annexin V-FITC/PI staining based flow cytometric analysis (reference value: 89.8%); format: functional; settings: read-out: Activity; how it was run: as §2
[12] = tested on: PANC-1; assay: Induction of apoptosis in human PANC-1 cells assessed as appearance of apoptotic bodies at 0.47 to 2.82 uM incubated for 24 hrs by Hoechst 33342 staining based fluorescence microscopic analysis; format: functional, cell-based; settings: dose 0.47-2.82 µM
How it was run: (§4)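 PANC-1 at 6500 cells/well, pre-incubated 24 h, then treated for 24 h. Washed with PBS and stained with Hoechst 33342 (1 μg mL−1 in PBS) 10 min at 37 °C in the dark. Nuclear morphology imaged by high-content fluorescence microscopy with a DAPI filter. Untreated cells as control.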

[13] = tested on: A549; assay: Cytotoxicity against human A549 cells assessed as inhibition of cell growth incubated for 72 hrs by MTT assay; format: functional, cell-based; settings: A549, 72 h; how it was run: as §1
[14] = tested on: PANC-1; assay: Induction of cell cycle arrest in human PANC-1 cells assessed as accumulation of cells at G0/G1 phase at 1.88 uM incubated for 24 hrs by PI staining based flow cytometric analysis (Rvb= 51.8 %); format: functional
[15] = tested on: PANC-1; assay: Synergistic cytotoxicity against human PANC-1 cells assessed as combination index at 0.24 uM incubated for 72 hrs in the presence of 12 uM gemcitabine by MTT assay; format: functional
[16] = tested on: PANC-1; assay: Induction of apoptosis in human PANC-1 cells assessed as chromatin condensation at 0.47 to 2.82 uM incubated for 24 hrs by Hoechst 33342 staining based fluorescence microscopic analysis; format: functional, cell-based; settings: dose 0.47-2.82 µM; how it was run: as §4
[17] = tested on: PANC-1; assay: Induction of apoptosis in human PANC-1 cells assessed as necrotic cells at 1.88 uM incubated for 24 hrs by Annexin V-FITC/PI staining based flow cytometric analysis (reference value: 3.9%); format: functional; how it was run: as §2
[18] = tested on: PANC-1; assay: Induction of apoptosis in human PANC-1 cells assessed as necrotic cells at […] incubated for 24 hrs by Annexin V-FITC/PI staining based flow cytometric analysis (reference value: 3.9%); format: functional; how it was run: as §2

CCOC(=O)[C@]12CCC(C)(C)C[C@H]1C1=CC[C@@H]3[C@@]4(C)C(C=O)=C[C@@](C)(CO)[C@@H]4CC[C@@]3(C)[C@]1(C)CC2
IC50 [1]: 510 nM | Activity [2]: 1.2% | Activity [3]: Toxic | Activity [4]: Toxic | Activity [5]: 2.6% | Activity [6]: 1.1% | Activity [7]: Toxic | Activity [8]: 4.9% | Activity [9]: Toxic | CI [10]: 0.98 | viability at 1.88 µM [11]: 87.3% | Activity [12]: inactive | IC50 [13]: 830 nM | Activity [14]: 70.2% | CI [15]: 0.75 | Activity [16]: inactive | Activity [17]: 3.1% | Activity [18]: 2.3%
